# ChEMBL document CHEMBL2311290 (J Med Chem, 2013)
# Activity calls are given as the source filed them. The rule behind the calls is not given here.
# Columns and labels:
# [1] = target: Coagulation factor XI (Homo sapiens) (UniProt P03951); experiment: Inhibition of human FXIa assessed as S-2366 hydrolysis at 250 uM after 10 mins by microplate reader analysis
# In short: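 Human FXIa at 0.765 nM final in pH 7.4 Tris buffer (150 mM NaCl, 0.1% PEG8000, 0.02% Tween80). It is preincubated 10 min at 37 °C with the agent or solvent, then 345 µM S-2366 is added. Initial rate of A405 increase gives residual activity relative to no-inhibitor control.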
# [2] = target: Coagulation factor XI (Homo sapiens) (UniProt P03951); experiment: Inhibition of human FXIa assessed as S-2366 hydrolysis at 300 uM after 10 mins by microplate reader analysis
# In short: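 Human FXIa (0.765 nM final) preincubated 10 min at 37 °C with inhibitor or solvent reference in pH 7.4 50 mM Tris-HCl, 150 mM NaCl, 0.1% PEG8000, 0.02% Tween80. S-2366 (345 µM) then added, and initial A405 rate read on a microplate reader. Residual activity is expressed relative to the no-inhibitor control. Highest concentration tested was 300 µM.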
# Blood [3] = experiment: Anticoagulant activity in human whole blood assessed as maximum amplitude at 280 ug/ml by thromboelastography (reference value: 59 mm); format: functional
# In short: (§1)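 Thromboelastography in sodium-citrated human whole blood at 37 °C. 340 µL of blood containing 10 µL of the agent (or high-purity water) is added to a cup holding 20 µL of 200 mM CaCl2 stock, oscillating through 4°45′ at 0.1 Hz. Clot force on a central pin is recorded and read out as R, α, MA and G.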
# Blood [4] = experiment: Anticoagulant activity in human whole blood assessed as maximum amplitude at 190 ug/ml by thromboelastography (reference value: 59 mm); format: functional; in short: as §1
# Blood [5] = experiment: Anticoagulant activity in human whole blood assessed as maximum amplitude at 135 ug/ml by thromboelastography (reference value: 59 mm); format: functional; in short: as §1
# Coagulation factor X = Coagulation factor X (Homo sapiens, UniProt P00742); experiment: Inhibition of human FXa after 60 secs by spectrophotometry
# Sequence of Coagulation factor X (P00742 41-179 limits assumed): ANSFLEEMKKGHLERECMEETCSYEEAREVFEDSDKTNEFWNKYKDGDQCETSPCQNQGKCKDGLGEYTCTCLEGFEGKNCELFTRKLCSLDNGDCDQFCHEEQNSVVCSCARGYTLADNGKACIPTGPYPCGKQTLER
# Sequence of Coagulation factor X (P00742 235-488 limits assumed): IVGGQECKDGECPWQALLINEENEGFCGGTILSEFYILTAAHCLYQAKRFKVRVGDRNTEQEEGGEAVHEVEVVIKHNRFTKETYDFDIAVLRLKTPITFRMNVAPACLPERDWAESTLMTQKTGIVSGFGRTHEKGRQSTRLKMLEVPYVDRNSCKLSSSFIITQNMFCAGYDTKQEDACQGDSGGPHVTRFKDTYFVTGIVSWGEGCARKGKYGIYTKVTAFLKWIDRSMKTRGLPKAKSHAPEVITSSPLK
# Blood [6] = experiment: Anticoagulant activity in human whole blood assessed as angle alpha at 135 ug/ml by thromboelastography (reference value: 56.4 deg); format: functional; in short: as §1
# Blood [7] = experiment: Anticoagulant activity in human whole blood assessed as angle alpha at 20 ug/ml by thromboelastography (reference value: 56.4 deg); format: functional; in short: as §1
# [8] = target: T1, Serine protease 1 (Bos taurus) (UniProt P00760); experiment: Inhibition of bovine trypsin at 1.8 mg/ml after 60 secs by spectrophotometry
# T1 sequence (whole entry): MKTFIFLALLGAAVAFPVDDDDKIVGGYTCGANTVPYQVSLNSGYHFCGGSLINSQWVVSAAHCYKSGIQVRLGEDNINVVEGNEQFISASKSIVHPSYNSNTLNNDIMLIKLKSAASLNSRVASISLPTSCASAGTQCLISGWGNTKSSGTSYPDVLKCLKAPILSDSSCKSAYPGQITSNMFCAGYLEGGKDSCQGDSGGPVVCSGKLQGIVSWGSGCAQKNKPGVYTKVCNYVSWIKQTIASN
# In short: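 Chromogenic substrate hydrolysis assay of bovine trypsin (72.5 ng/mL in the well) with 80 µM substrate, with substrate level chosen from its KM. Enzyme stock was in 50 mM Tris-HCl pH 7.4, 150 mM NaCl, 0.1% PEG8000, 0.02% Tween80. Fractional residual activity was read spectrophotometrically across at least six serial inhibitor dilutions to derive IC50.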
# Bos taurus = organism: Bos taurus; experiment: Inhibition of bovine chymotrypsin at 1.8 mg/ml after 60 secs by spectrophotometry
# Plasma [9] = experiment: Anticoagulant activity in human plasma assessed as concentration required to double activated partial […] time; format: functional
# In short: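 Citrated pooled normal human plasma (90 µL) plus 10 µL of the test agent and 100 µL of prewarmed ellagic acid APTT reagent (0.2% ellagic acid). The mixture is incubated 4 min at 37 °C, then clotting is started with prewarmed 25 mM CaCl2 and read on a fibrometer. Clotting time versus concentration is fitted to a quadratic trend line to get the concentration that doubles it. Water or organic vehicle serves as the blank.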
# Blood [10] = experiment: Anticoagulant activity in human whole blood assessed as clot formation time at 20 ug/ml by thromboelastography (reference value: 6.0 mins); format: functional; in short: as §1
# Blood [11] = experiment: Anticoagulant activity in human whole blood assessed as clot formation time at 135 ug/ml by thromboelastography (reference value: 6.0 mins); format: functional; in short: as §1
# Coagulation factor IX = Coagulation factor IX (Homo sapiens, UniProt P00740); experiment: Inhibition of human FIXa after 60 secs by spectrophotometry
# Sequence of Coagulation factor IX (P00740 47-191 limits assumed): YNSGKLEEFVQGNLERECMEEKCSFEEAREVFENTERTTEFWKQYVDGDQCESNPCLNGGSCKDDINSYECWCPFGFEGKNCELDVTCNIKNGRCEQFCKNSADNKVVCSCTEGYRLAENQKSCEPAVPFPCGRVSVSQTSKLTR
# Sequence of Coagulation factor IX (P00740 227-461 limits assumed): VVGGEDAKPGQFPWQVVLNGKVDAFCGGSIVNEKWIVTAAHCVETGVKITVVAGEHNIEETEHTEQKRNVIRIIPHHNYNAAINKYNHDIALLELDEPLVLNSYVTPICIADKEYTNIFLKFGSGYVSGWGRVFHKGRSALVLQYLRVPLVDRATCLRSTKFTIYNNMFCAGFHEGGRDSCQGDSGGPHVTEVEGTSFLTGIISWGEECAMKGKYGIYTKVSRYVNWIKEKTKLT
# Blood [12] = experiment: Anticoagulant activity in human whole blood assessed as clot formation time at 190 ug/ml by thromboelastography (reference value: 6.0 mins); format: functional; in short: as §1
# [13] = target: T2, Coagulation factor XII (Homo sapiens) (UniProt P00748); experiment: (§2) Inhibition of FXIIa (unknown origin) after 60 secs by spectrophotometry
# T2 sequence (whole entry): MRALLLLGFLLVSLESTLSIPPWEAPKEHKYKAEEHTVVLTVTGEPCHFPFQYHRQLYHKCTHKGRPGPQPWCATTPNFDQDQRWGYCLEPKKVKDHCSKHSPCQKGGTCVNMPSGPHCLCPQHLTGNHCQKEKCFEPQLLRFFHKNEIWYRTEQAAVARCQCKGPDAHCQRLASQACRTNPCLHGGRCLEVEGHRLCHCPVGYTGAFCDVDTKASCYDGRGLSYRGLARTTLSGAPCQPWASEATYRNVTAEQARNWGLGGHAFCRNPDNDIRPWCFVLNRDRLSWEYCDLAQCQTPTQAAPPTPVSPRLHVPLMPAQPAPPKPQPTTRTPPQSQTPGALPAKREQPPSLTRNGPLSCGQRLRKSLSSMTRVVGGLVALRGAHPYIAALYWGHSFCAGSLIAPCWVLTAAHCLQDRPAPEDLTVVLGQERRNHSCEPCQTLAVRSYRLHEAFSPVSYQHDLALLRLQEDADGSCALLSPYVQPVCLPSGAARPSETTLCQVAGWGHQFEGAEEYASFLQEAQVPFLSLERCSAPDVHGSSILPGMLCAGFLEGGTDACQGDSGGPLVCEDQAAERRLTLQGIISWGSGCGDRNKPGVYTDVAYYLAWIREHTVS
# In short: (§3)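 Chromogenic substrate hydrolysis at pH 7.4 with at least six serially diluted concentrations of the agent. Residual activity is read spectrophotometrically and the IC50 is obtained from a dose–response fit. Substrate levels were set from its KM. Final enzyme/substrate: thrombin 6 nM/50 µM Spectrozyme TH; FXa 1.09 nM/125 µM; FXIIa 5 nM/125 µM; FIXa 89 nM/850 µM.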
# Coagulation factor XII = target: T3, Coagulation factor XII (Homo sapiens, UniProt P00748); experiment: as §2; in short: as §3
# T3 sequence (P00748 whole entry): T2 sequence (whole entry)
# Plasma [14] = experiment: Anticoagulant activity in human plasma assessed as concentration required to double […] prothrombin time; format: functional
# In short: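 Prothrombin time is a one-stage recalcification assay read on a fibrometer. 10 µL of the agent is made up to 100 µL with citrated human plasma and incubated 30 s at 37 °C. Clotting is started with 200 µL of prewarmed thromboplastin-D. A quadratic trend line of clotting time versus concentration gives the concentration that doubles clotting time. Water or organic vehicle serves as the blank.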
# Prothrombin = Prothrombin (Homo sapiens, UniProt P00734); experiment: Inhibition of human thrombin after 60 secs by spectrophotometry; in short: as §3
# Blood [15] = experiment: Anticoagulant activity in human whole blood assessed as clot formation time at 280 ug/ml by thromboelastography (reference value: 6.0 mins); format: functional; in short: as §1
# [16] = target: T4, Coagulation factor VII (Homo sapiens) (UniProt P08709); experiment: Inhibition of human FVIIa at 3.7 mg/ml after 60 secs by spectrophotometry
# T4 sequence (whole entry): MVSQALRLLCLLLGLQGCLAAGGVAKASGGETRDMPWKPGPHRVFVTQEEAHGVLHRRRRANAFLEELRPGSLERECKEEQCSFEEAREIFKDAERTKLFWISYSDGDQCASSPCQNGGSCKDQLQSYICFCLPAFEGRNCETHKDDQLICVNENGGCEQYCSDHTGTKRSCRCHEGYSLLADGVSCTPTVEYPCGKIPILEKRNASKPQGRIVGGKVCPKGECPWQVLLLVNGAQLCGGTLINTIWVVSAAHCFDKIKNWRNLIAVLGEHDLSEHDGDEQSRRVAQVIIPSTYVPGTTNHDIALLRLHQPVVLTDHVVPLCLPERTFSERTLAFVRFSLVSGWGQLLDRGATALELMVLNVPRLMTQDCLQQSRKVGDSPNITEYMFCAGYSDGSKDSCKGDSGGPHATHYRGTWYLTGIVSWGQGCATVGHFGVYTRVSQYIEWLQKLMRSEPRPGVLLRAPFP
# In short: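 Chromogenic hydrolysis with at least six serial concentrations of the agent and spectrophotometric residual activity. Factor VIIa was 8 nM with 1000 µM Spectrozyme FVIIa plus 40 nM recombinant tissue factor. Bovine chymotrypsin was 500 ng/mL with 240 µM Spectrozyme CTY.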
# Blood [17] = experiment: Anticoagulant activity in human whole blood assessed as angle alpha at 190 ug/ml by thromboelastography (reference value: 56.4 deg); format: functional; in short: as §1
# Blood [18] = experiment: Anticoagulant activity in human whole blood assessed as maximum amplitude at 20 ug/ml by thromboelastography (reference value: 59 mm); format: functional; in short: as §1
# [19] = target: Coagulation factor XI (Homo sapiens) (UniProt P03951); details: 3 uM
# Plasma [20] = experiment: Ratio of concentration required to double clotting time for compound to enoxaparin in human plasma; format: functional
# Sequence of Coagulation factor XI (Homo sapiens) (P03951 19-387 limits assumed): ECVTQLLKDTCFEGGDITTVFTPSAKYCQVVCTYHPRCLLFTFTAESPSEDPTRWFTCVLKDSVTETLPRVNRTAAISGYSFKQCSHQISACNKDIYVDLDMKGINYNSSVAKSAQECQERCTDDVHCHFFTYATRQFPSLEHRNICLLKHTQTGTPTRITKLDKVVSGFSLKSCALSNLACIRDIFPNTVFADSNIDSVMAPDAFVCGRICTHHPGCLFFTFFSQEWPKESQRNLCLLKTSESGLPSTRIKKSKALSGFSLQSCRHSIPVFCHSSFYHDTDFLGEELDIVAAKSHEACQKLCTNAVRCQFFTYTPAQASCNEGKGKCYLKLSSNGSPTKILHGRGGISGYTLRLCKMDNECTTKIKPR
# Sequence of Coagulation factor XI (Homo sapiens) (P03951 388-625 limits assumed): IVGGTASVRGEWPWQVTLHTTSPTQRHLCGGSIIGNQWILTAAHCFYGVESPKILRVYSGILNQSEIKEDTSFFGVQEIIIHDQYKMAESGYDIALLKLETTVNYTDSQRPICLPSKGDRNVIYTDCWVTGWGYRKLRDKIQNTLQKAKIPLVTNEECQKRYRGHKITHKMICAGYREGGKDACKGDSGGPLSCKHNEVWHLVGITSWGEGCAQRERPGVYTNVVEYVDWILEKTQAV
structure (smiles),measurement,setting,value
COc1cc([C@H]2Oc3cc([C@H]4Oc5cc(OS(=O)(=O)O)cc(O)c5C(=O)[C@@H]4OS(=O)(=O)O)ccc3O[C@@H]2COS(=O)(=O)O)ccc1OS(=O)(=O)O,inhibition,[1],inactive
O=C(/C=C/c1ccc(OS(=O)(=O)O)c(OS(=O)(=O)O)c1)O[C@@H]1C[C@](O)(C(=O)O)C[C@@H](OS(=O)(=O)O)[C@H]1OS(=O)(=O)O,inhibition,[1],inactive
O=C(CCCc1cc(OS(=O)(=O)O)ccc1OS(=O)(=O)O)N1CCc2c(ccc(OS(=O)(=O)O)c2OS(=O)(=O)O)C1,inhibition,[1],inactive
O=C(CCc1cc(OS(=O)(=O)O)ccc1OS(=O)(=O)O)N1CCc2cc(OS(=O)(=O)O)c(OS(=O)(=O)O)cc2C1,inhibition,[1],inactive
O=C(O)C1Cc2c(OS(=O)(=O)O)ccc(OS(=O)(=O)O)c2CN1C(=O)CCCCc1cc(OS(=O)(=O)O)ccc1OS(=O)(=O)O (centres undefined),inhibition,[1],inactive
O=C(O)C1Cc2c(OS(=O)(=O)O)ccc(OS(=O)(=O)O)c2CN1C(=O)CCCc1cc(OS(=O)(=O)O)ccc1OS(=O)(=O)O (centres undefined),inhibition,[1],inactive
O=C(O)C1Cc2c(OS(=O)(=O)O)ccc(OS(=O)(=O)O)c2CN1C(=O)CCc1cc(OS(=O)(=O)O)ccc1OS(=O)(=O)O (centres undefined),inhibition,[1],inactive
O=C(O)C1Cc2cc(OS(=O)(=O)O)c(OS(=O)(=O)O)cc2CN1C(=O)CCCCc1cc(OS(=O)(=O)O)ccc1OS(=O)(=O)O (centres undefined),inhibition,[1],inactive
O=C(O)C1Cc2cc(OS(=O)(=O)O)c(OS(=O)(=O)O)cc2CN1C(=O)CCCc1cc(OS(=O)(=O)O)ccc1OS(=O)(=O)O (centres undefined),inhibition,[1],inactive
O=C(O)C1Cc2cc(OS(=O)(=O)O)c(OS(=O)(=O)O)cc2CN1C(=O)CCc1cc(OS(=O)(=O)O)ccc1OS(=O)(=O)O (centres undefined),inhibition,[1],inactive
O=C(OC[C@H]1O[C@@H](OC(=O)c2cc(O)c(O)c(O)c2)[C@H](OC(=O)c2cc(O)c(O)c(O)c2)[C@@H](OC(=O)c2cc(O)c(O)c(O)c2)[C@@H]1OC(=O)c1cc(O)c(O)c(O)c1)c1cc(O)c(O)c(O)c1,inhibition,[2],inactive
O=C(OC[C@H]1O[C@@H](OC(=O)c2cc(OS(=O)(=O)[O-])c(O)c(OS(=O)(=O)[O-])c2)[C@H](OC(=O)c2cc(OS(=O)(=O)[O-])c(O)c(OS(=O)(=O)[O-])c2)[C@@H](OC(=O)c2cc(OS(=O)(=O)[O-])c(O)c(OS(=O)(=O)[O-])c2)[C@@H]1OC(=O)c1cc(OS(=O)(=O)[O-])c(O)c(OS(=O)(=O)[O-])c1)c1cc(OS(=O)(=O)[O-])c(O)c(OS(=O)(=O)[O-])c1.[Na+].[Na+].[Na+].[Na+].[Na+].[Na+].[Na+].[Na+].[Na+].[Na+] [sulfated pentagalloylglucoside],Activity,Blood [3],15.1 mm
same,Activity,Blood [4],43.5 mm
same,Activity,Blood [5],49.8 mm
same,IC50,Coagulation factor X,136 µM
same,Activity,Blood [6],30.6 degree
same,Activity,Blood [7],51.4 degree
same,inhibition,[8],inactive
same,inhibition,Bos taurus,inactive
same,2aPTT,Plasma [9],96 µg/mL
same,Time,Blood [10],6.6 min
same,Time,Blood [11],22.8 min
same,IC50,Coagulation factor IX,582 µM
same,Time,Blood [12],37.8 min
same,Efficacy,[13],55.7%
same,IC50,Coagulation factor XII,131 µM
same,2PT,Plasma [14],298 µg/mL
same,IC50,Prothrombin,622 µM
same,Time,Blood [15],87.1 min
same,inhibition,[16],inactive
same,Activity,Blood [17],9.4 degree
same,Activity,Blood [18],62 mm
same,Efficacy,[19],100%
same,Ratio,Plasma [20],18
